Laboratory results published in ChEMBL document CHEMBL1212825, “Synthesis and structure-activity relationships of N-(2-oxo-3-oxetanyl)amides as N-acylethanolamine-hydrolyzing acid amidase inhibitors” (J Med Chem, 2010).
Active and inactive are the calls of the source. The calls are words filed in the database; no cut-off is given here.

B1: N-acylethanolamine-hydrolyzing acid amidase (Rattus norvegicus), Q5KTC7 (protein)
chain: MGTPAIRAACHGAHLALALLLLLSLSDPWLWATAPGTPPLFNVSLDAAPELRWLPMLQHYDPDFVRAAVAQVIGDRVPQWILEMIGEIVQKVESFLPQPFTSEIRGICDYLNLSLAEGVLVNLAYEASAFCTSIVAQDSQGRIYHGRNLDYPFGNALRKLTADVQFVKNGQIVFTATTFVGYVGLWTGQSPHKFTISGDERDKGWWWENMIAALSLGHSPISWLIRKTLTESEDFEAAVYTLAKTPLIADVYYIVGGTSPQEGVVITRDRGGPADIWPLDPLNGAWFRVETNYDHWEPVPKRDDRRTPAIKALNATGQAHLSLETLFQVLSVFPVYNNYTIYTTVMSAAEPDKYMTMIRNPS

Substrate: O=C(N[C@H]1COC1=O)c1ccc(-c2ccccc2)cc1
Assay: not given
Conditions: Rattus norvegicus; HEK293; 200 nM

In the case of B1, the Vmax is reported as 6.2 nmol/min.

Target: T1, N-acylethanolamine-hydrolyzing acid amidase (Rattus norvegicus) (UniProt Q5KTC7)
T1 sequence (whole entry): B1 chain
Assay: Inhibition of rat recombinant NAAA expressed in HEK293 cells assessed as recovered initial enzyme activity at 10 uM after 12 hrs of dialysis; values are per cent of control
Conditions: not given

`O=C(CCc1ccccc1)N[C@H]1COC1=O` was tested, and the residual activity was 44%.

Tested on: Mus musculus
Assay: Antiinflammatory activity in polyethylene sponges implanted mouse assessed as reduction of carrageenan-induced leukocyte infiltration compound administered into sponges
Type: functional, organism-based
Conditions: not given

With `O=C(CCc1ccccc1)N[C@H]1COC1=O` the Activity was “Active”.
With `O=C(N[C@H]1COC1=O)c1ccc(-c2ccccc2)cc1` the Activity was “Active”.

Tested on: Mus musculus
Assay: Antiinflammatory activity in polyethylene sponges implanted mouse assessed as inhibition of carrageenan-induced reduction of palmitoylethanolamine level compound administered into sponges
Type: functional, organism-based
Conditions: not given
Outline: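 Mice received subcutaneous polyethylene sponges (1 cm3, 2 per mouse) under dorsal skin. Each sponge was instilled with carrageenan 1.0% in 90 μL sterile saline plus drug or vehicle (DMSO, 10 μL/sponge), with drugs given over a range of doses. PEA measured by LC/MS.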

With `O=C(CCc1ccccc1)N[C@H]1COC1=O` the Activity was “Dose-dependent effect”.
`O=C(N[C@H]1COC1=O)c1ccc(-c2ccccc2)cc1` was tested, and the Activity was “Dose-dependent effect”.

Substrate: O=C(N[C@H]1COC1=O)c1ccc(-c2ccccc2)cc1
Assay: not given
Conditions: Rattus norvegicus; HEK293; 100 nM

In the case of B1, the Km is reported as 129 µM.

Substrate: O=C(N[C@H]1COC1=O)c1ccc(-c2ccccc2)cc1
Assay: not given
Conditions: Rattus norvegicus; HEK293; 200 nM
Remark: another data set of the same source

With B1 the Km was 156 µM.

Target: T2, N-acylethanolamine-hydrolyzing acid amidase (Rattus norvegicus, UniProt Q5KTC7)
T2 sequence (Q5KTC7 whole entry): B1 chain
Assay: Inhibition of rat recombinant NAAA expressed in HEK293 cells after 30 mins
Type: cell-based
Conditions: not given
Outline: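 Rat NAAA (full-length coding sequence cloned from rat brain cDNA, Flag-tagged) stably expressed in HEK293 cells, selected with G418 0.3 mg/mL. Enzyme taken as 105,000 g supernatant after freeze-thaw of the 12,000 g pellet. Incubated at 37 °C for 30 min in 50 mM sodium hydrogen phosphate pH 5.0 with 0.1% Triton X-100, 3 mM DTT and 50 μM heptadecenoylethanolamide substrate. IC50 reported.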

Going from `O=C(N[C@H]1COC1=O)c1cccc2ccccc12` to `O=C(N[C@@H]1COC1=O)c1ccc2ccccc2c1`, the IC50 falls from 50000 nM to 3200 nM (16-fold). The second is the more potent here.

`CCOC(=O)c1ccc2cc(C(=O)N[C@H]3COC3=O)ccc2c1` and `COc1ccc2cc(C(=O)N[C@H]3COC3=O)ccc2c1` are within 1.5-fold of each other in IC50: 300 nM for the first, 400 nM for the second.

`O=C(CCc1ccccc1)NC1CCC1` and `O=C(CCc1ccccc1)N[C@H]1CCOC1=O` cannot be ordered by IC50: greater than 100000 nM for the first, greater than 100000 nM for the second.

First: CCc1ccc(C(=O)N[C@H]2COC2=O)cc1
Second: O=C(N[C@H]1COC1=O)c1ccccc1
The IC50 of the first is 17-fold lower: 102 nM for the first, 1700 nM for the second. The first is the more potent here.

Going from `O=C(N[C@H]1CCOC1=O)c1ccc2ccccc2c1` to `O=C(N[C@H]1COC1=O)c1ccc2ccccc2c1`, the IC50 falls from greater than 100000 nM to 160 nM. The second is the more potent here.

First: O=C(N[C@H]1COC1=O)c1ccc(C(=O)Oc2ccccc2)cc1
Second: O=C(N[C@H]1COC1=O)c1ccc(OCc2ccccc2)cc1
The IC50 of the first is 3.3-fold higher: 300 nM for the first, 90 nM for the second. The second is the more potent here.

First: O=C(N[C@H]1COC1=O)c1cccc(-c2ccccc2)c1
Second: O=C(Cc1ccccc1)N[C@H]1COC1=O
The IC50 of the first is 2.4-fold higher: 4400 nM for the first, 1850 nM for the second.

Compared with `C[C@@H]1OC(=O)[C@@H]1NC(=O)CCc1ccccc1`, `C[C@H]1OC(=O)[C@H]1NC(=O)CCc1ccccc1` is higher in IC50: 3200 nM for the first, greater than 100000 nM for the second.

First: O=C1OCC1CCCCc1ccccc1 (racemic)
Second: O=C(CCCCCCc1ccccc1)N[C@H]1COC1=O
The IC50 of the first is 7.3-fold higher: 11000 nM for the first, 1500 nM for the second.

Going from `O=C(CCc1ccccc1)N[C@@H](CO)C(=O)O` to `O=C(CCc1ccccc1)N[C@@H]1COC1=O`, the IC50 falls from greater than 100000 nM to 6000 nM. The second is the more potent here.

First: CCCCCCC(=O)N[C@H]1COC1=O
Second: O=C(N[C@H]1COC1=O)OCc1ccccc1
The IC50 of the first is 6.4-fold lower: 460 nM for the first, 2960 nM for the second. The first is the more potent here.

Substrate: O=C(N[C@H]1COC1=O)c1ccc(-c2ccccc2)cc1
Assay: not given
Conditions: Rattus norvegicus; HEK293; 100 nM
Remark: another data set of the same source

With B1 the Vmax was 10.8 nmol/min.
